Laboratory results as given in ChEMBL document CHEMBL1122605, “Synthesis and evaluation of radioiodinated (E)-18-iodo-17-octadecenoic acid as a model iodoalkenyl fatty acid for myocardial imaging” (J Med Chem, 1984).
“And” between values parts separate entries of the source, which are not always exact repeats. Equal entries are not always repeated.

Tests used:
Rattus norvegicus [1] = test: Distribution of the [125I]-labeled compound in heart tissue of female Fischer 344 rat 5 min after intravenous administration. Value in the parentheses is ratio of distribution in heart and blood; format: ADME, organism-based; conditions: in vivo
Method in brief: (§1)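 Radioiodinated ([125I]) fatty acid formulated in 6% bovine serum albumin solution (10% EtOH), passed through a 0.22-µm filter, injected into a lateral tail vein of female Fischer 344 rats. Tissues taken at set times post-injection; radioactivity expressed as percent injected dose/g tissue (mean, range), with heart:blood ratio calculated from heart and blood values.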

Rattus norvegicus [2] = test: Distribution of the [125I]-labeled compound in heart tissue of female Fischer 344 rat 120 min after intravenous administration. Value in the parentheses is ratio of distribution in heart and blood; format: ADME, organism-based; conditions: in vivo, 2 h; method in brief: as §1
Rattus norvegicus [3] = test: Distribution of the [125I]-labeled compound in heart tissue of female Fischer 344 rat 30 min after intravenous administration.; format: ADME, organism-based; conditions: in vivo, 0.5 h
Method in brief: (§2)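 Tissues were sampled at the stated times after injection. Radioactivity is expressed as mean (range) percent injected dose/g tissue. Heart:blood ratios were calculated from these tissue values.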

Rattus norvegicus [4] = test: Distribution of the [125I]-labeled compound in lungs of female Fischer 344 rat 5 min after intravenous administration.; format: ADME, organism-based, Lung; conditions: in vivo; method in brief: as §2
Rattus norvegicus [5] = test: Distribution of the [125I]-labeled compound in heart tissue of female Fischer 344 rat 1 day after intravenous administration.; format: ADME, organism-based; conditions: in vivo, 24 h; method in brief: as §2
Rattus norvegicus [6] = test: Distribution of the [125I]-labeled compound in blood of female Fischer 344 rat 1 hr after intravenous administration.; format: ADME, organism-based; conditions: in vivo; method in brief: as §2
Rattus norvegicus [7] = test: Distribution of the [125I]-labeled compound in heart tissue of female Fischer 344 rat 4 hr after intravenous administration.; format: ADME, organism-based; conditions: in vivo; method in brief: as §2
Rattus norvegicus [8] = test: Distribution of the [125I]-labeled compound in blood of female Fischer 344 rat 2 hr after intravenous administration.; format: ADME, organism-based; conditions: in vivo; method in brief: as §2
Rattus norvegicus [9] = test: Distribution of the [125I]-labeled compound in thyroid of female Fischer 344 rat 1 day after intravenous administration.; format: ADME, organism-based, Thyroid gland; conditions: in vivo, 24 h; method in brief: as §2
Rattus norvegicus [10] = test: Distribution of the [125I]-labeled compound in kidney of female Fischer 344 rat 4 hr after intravenous administration.; format: ADME, organism-based; conditions: in vivo; method in brief: as §2
Rattus norvegicus [11] = test: Distribution of the [125I]-labeled compound in liver of female Fischer 344 rat 4 hr after intravenous administration.; format: ADME, organism-based; conditions: in vivo; method in brief: as §2
Rattus norvegicus [12] = test: Ratio of the distribution of [125I]-labeled compound in heart/blood of female Fischer 344 rat 1 hr after intravenous administration.; format: ADME, organism-based; conditions: other tissue; method in brief: as §2
Rattus norvegicus [13] = test: Ratio of the distribution of [125I]-labeled compound in heart/blood of female Fischer 344 rat 2 hr after intravenous administration.; format: ADME, organism-based; conditions: other tissue; method in brief: as §2
Rattus norvegicus [14] = test: Distribution of the [125I]-labeled compound in heart tissue of female Fischer 344 rat 1 hr after intravenous administration.; format: ADME, organism-based; conditions: in vivo; method in brief: as §2
Rattus norvegicus [15] = test: Distribution of the [125I]-labeled compound in liver of female Fischer 344 rat 1 hr after intravenous administration.; format: ADME, organism-based; conditions: in vivo; method in brief: as §2
Rattus norvegicus [16] = test: Distribution of the [125I]-labeled compound in lungs of female Fischer 344 rat 30 min after intravenous administration.; format: ADME, organism-based, Lung; conditions: in vivo, 0.5 h; method in brief: as §2
Rattus norvegicus [17] = test: Distribution of the [125I]-labeled compound in thyroid of female Fischer 344 rat 30 min after intravenous administration.; format: ADME, organism-based, Thyroid gland; conditions: in vivo, 0.5 h; method in brief: as §2
Rattus norvegicus [18] = test: Distribution of the [125I]-labeled compound in kidney of female Fischer 344 rat 1 hr after intravenous administration.; format: ADME, organism-based; conditions: in vivo; method in brief: as §2
Rattus norvegicus [19] = test: Distribution of the [125I]-labeled compound in kidney of female Fischer 344 rat 5 min after intravenous administration.; format: ADME, organism-based; conditions: in vivo; method in brief: as §2
Rattus norvegicus [20] = test: Distribution of the [125I]-labeled compound in thyroid of female Fischer 344 rat 4 hr after intravenous administration.; format: ADME, organism-based, Thyroid gland; conditions: in vivo; method in brief: as §2
Rattus norvegicus [21] = test: Ratio of the distribution of [125I]-labeled compound in heart/blood of female Fischer 344 rat 1 day after intravenous administration.; format: ADME, organism-based; conditions: other tissue, 24 h; method in brief: as §2
Rattus norvegicus [22] = test: Distribution of the [125I]-labeled compound in kidney of female Fischer 344 rat 2 hr after intravenous administration.; format: ADME, organism-based; conditions: in vivo; method in brief: as §2
Rattus norvegicus [23] = test: Distribution of the [125I]-labeled compound in heart tissue of female Fischer 344 rat 5 min after intravenous administration.; format: ADME, organism-based; conditions: in vivo; method in brief: as §2
Rattus norvegicus [24] = test: Distribution of the [125I]-labeled compound in thyroid of female Fischer 344 rat 1 hr after intravenous administration.; format: ADME, organism-based, Thyroid gland; conditions: in vivo; method in brief: as §2
Rattus norvegicus [25] = test: Distribution of the [125I]-labeled compound in liver of female Fischer 344 rat 5 min after intravenous administration.; format: ADME, organism-based; conditions: in vivo; method in brief: as §2
Rattus norvegicus [26] = test: Distribution of the [125I]-labeled compound in liver of female Fischer 344 rat 30 min after intravenous administration.; format: ADME, organism-based; conditions: in vivo, 0.5 h; method in brief: as §2
Rattus norvegicus [27] = test: Distribution of the [125I]-labeled compound in liver of female Fischer 344 rat 1 day after intravenous administration.; format: ADME, organism-based; conditions: in vivo, 24 h; method in brief: as §2
Rattus norvegicus [28] = test: Distribution of the [125I]-labeled compound in blood of female Fischer 344 rat 4 hr after intravenous administration.; format: ADME, organism-based; conditions: in vivo; method in brief: as §2
Rattus norvegicus [29] = test: Distribution of the [125I]-labeled compound in thyroid of female Fischer 344 rat 5 min after intravenous administration.; format: ADME, organism-based, Thyroid gland; conditions: in vivo; method in brief: as §2
Rattus norvegicus [30] = test: Distribution of the [125I]-labeled compound in blood of female Fischer 344 rat 1 day after intravenous administration.; format: ADME, organism-based; conditions: in vivo, 24 h; method in brief: as §2
Rattus norvegicus [31] = test: Distribution of the [125I]-labeled compound in blood of female Fischer 344 rat 5 min after intravenous administration.; format: ADME, organism-based; conditions: in vivo; method in brief: as §2
Rattus norvegicus [32] = test: Distribution of the [125I]-labeled compound in kidney of female Fischer 344 rat 1 day after intravenous administration.; format: ADME, organism-based; conditions: in vivo, 24 h; method in brief: as §2
Rattus norvegicus [33] = test: Ratio of the distribution of [125I]-labeled compound in heart/blood of female Fischer 344 rat 4 hr after intravenous administration.; format: ADME, organism-based; conditions: other tissue; method in brief: as §2
Rattus norvegicus [34] = test: Distribution of the [125I]-labeled compound in kidney of female Fischer 344 rat 30 min after intravenous administration.; format: ADME, organism-based; conditions: in vivo, 0.5 h; method in brief: as §2
Rattus norvegicus [35] = test: Distribution of the [125I]-labeled compound in blood of female Fischer 344 rat 30 min after intravenous administration.; format: ADME, organism-based; conditions: in vivo, 0.5 h; method in brief: as §2
Rattus norvegicus [36] = test: Distribution of the [125I]-labeled compound in liver of female Fischer 344 rat 2 hr after intravenous administration.; format: ADME, organism-based; conditions: in vivo; method in brief: as §2
Rattus norvegicus [37] = test: Distribution of the [125I]-labeled compound in thyroid of female Fischer 344 rat 2 hr after intravenous administration.; format: ADME, organism-based, Thyroid gland; conditions: in vivo; method in brief: as §2
Rattus norvegicus [38] = test: Ratio of the distribution of [125I]-labeled compound in heart/blood of female Fischer 344 rat 5 min after intravenous administration.; format: ADME, organism-based; conditions: in vivo; method in brief: as §2
Rattus norvegicus [39] = test: Distribution of the [125I]-labeled compound in lungs of female Fischer 344 rat 1 hr after intravenous administration.; format: ADME, organism-based, Lung; conditions: in vivo; method in brief: as §2
Rattus norvegicus [40] = test: Distribution of the [125I]-labeled compound in lungs of female Fischer 344 rat 1 day after intravenous administration.; format: ADME, organism-based, Lung; conditions: in vivo, 24 h; method in brief: as §2
Rattus norvegicus [41] = test: Distribution of the [125I]-labeled compound in heart tissue of female Fischer 344 rat 2 hr after intravenous administration.; format: ADME, organism-based; conditions: in vivo; method in brief: as §2

## O=C(O)CCCCC[Te]CCCCCCCCC/C=C/I
Rattus norvegicus [1]
  Injected dose/g tissue: 3.5%
Rattus norvegicus [2]
  Injected dose/g tissue: 2.9%

## O=C(O)CCCCCCCCCCC[Te]CCC/C=C/I
Rattus norvegicus [1]
  Injected dose/g tissue: 1.5%
Rattus norvegicus [2]
  Injected dose/g tissue: 1%

## O=C(O)CCC[Te]CCCCCCCCCCC/C=C/I
Rattus norvegicus [1]
  Injected dose/g tissue: 3.9%
Rattus norvegicus [2]
  Injected dose/g tissue: 3.6%

## O=C(O)CCCCCCC[Te]CCCCCCC/C=C/I
Rattus norvegicus [1]
  Injected dose/g tissue: 4.8%
Rattus norvegicus [2]
  Injected dose/g tissue: 3.9%

## O=C(O)CCCCCCCCCCCCCCC/C=C/I
Rattus norvegicus [3]
  Injected dose/g tissue: 2.69%
Rattus norvegicus [4]
  Injected dose/g tissue: 1.02%
Rattus norvegicus [5]
  Injected dose/g tissue: 0.32%
Rattus norvegicus [6]
  Injected dose/g tissue: 0.28%
Rattus norvegicus [7]
  Injected dose/g tissue: 0.94%
Rattus norvegicus [8]
  Injected dose/g tissue: 0.28%
Rattus norvegicus [9]
  Injected dose/g tissue: 350%
Rattus norvegicus [10]
  Injected dose/g tissue: 0.55%
Rattus norvegicus [11]
  Injected dose/g tissue: 3.08%
Rattus norvegicus [12]
  Heart/blood ratio: 7.6
Rattus norvegicus [13]
  Heart/blood ratio: 6.6
Rattus norvegicus [14]
  Injected dose/g tissue: 2.09%
Rattus norvegicus [15]
  Injected dose/g tissue: 4.83%
Rattus norvegicus [16]
  Injected dose/g tissue: 1.03%
Rattus norvegicus [17]
  Injected dose/g tissue: 20.88%
Rattus norvegicus [18]
  Injected dose/g tissue: 0.62%
Rattus norvegicus [19]
  Injected dose/g tissue: 0.82%
Rattus norvegicus [20]
  Injected dose/g tissue: 153%
Rattus norvegicus [21]
  Heart/blood ratio: 4.8
Rattus norvegicus [22]
  Injected dose/g tissue: 0.63%
Rattus norvegicus [23]
  Injected dose/g tissue: 3.17%
Rattus norvegicus [24]
  Injected dose/g tissue: 27.18%
Rattus norvegicus [25]
  Injected dose/g tissue: 8.65%
Rattus norvegicus [26]
  Injected dose/g tissue: 7.81%
Rattus norvegicus [27]
  Injected dose/g tissue: 0.6%
Rattus norvegicus [28]
  Injected dose/g tissue: 0.27%
Rattus norvegicus [29]
  Injected dose/g tissue: 9.29%
Rattus norvegicus [30]
  Injected dose/g tissue: 0.07%
Rattus norvegicus [31]
  Injected dose/g tissue: 0.3%
Rattus norvegicus [32]
  Injected dose/g tissue: 0.32%
Rattus norvegicus [33]
  Heart/blood ratio: 3.5
Rattus norvegicus [34]
  Injected dose/g tissue: 0.7%
Rattus norvegicus [35]
  Injected dose/g tissue: 0.4%
Rattus norvegicus [36]
  Injected dose/g tissue: 4.04%
Rattus norvegicus [37]
  Injected dose/g tissue: 61%
Rattus norvegicus [38]
  ratio: 10.6 and 6.7
Rattus norvegicus [39]
  Injected dose/g tissue: 0.82%
Rattus norvegicus [40]
  Injected dose/g tissue: 0.59%
Rattus norvegicus [41]
  Injected dose/g tissue: 1.72%

## O=C(O)CCCCCCCCC[Te]CCCCC/C=C/I
Rattus norvegicus [1]
  Injected dose/g tissue: 3.1%
Rattus norvegicus [2]
  Injected dose/g tissue: 3.8%
